Data taken from ChEMBL document CHEMBL1131498, “Design, synthesis, and evaluation of the multidrug resistance-reversing activity of D-glucose mimetics of hapalosin” (J Med Chem, 1998).
Converted amounts (≈) assume the structure as drawn.

Key:
Details in all cases: Homo sapiens
HL-60 [1] = test: Effective concentration against HL-60/ADR cells using MRP-mediated MDR assay using 2 nM vincristine which results in 50% of the cells being killed in the presence of particular cytotoxic drug.; format: functional, cell-based
Outline: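 Human promyelocytic leukemia HL-60/ADR cells (MRP-expressing, no P-gp) given varying compound concentrations plus 2 nM vincristine for 48 h. Survival by MTS tetrazolium metabolism (CellTiter AQueous); % killed as decrease vs control cultures. Triplicates, mean ± SD; approximate concentration (μg/mL) giving 50% kill.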

MCF7 [2] = test: Inhibitory concentration against MCF-7/ADR cells using P-gp-mediated MDR assay using 25 nM actinomycin D which inhibit cells proliferation by 20% in the absence of particular cytotoxic drug; format: functional
Outline: (§1)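 MCF-7/ADR cells (from NCI, RPMI 1640 + 10% FBS, 50 μg/mL gentamycin) seeded at ~15% confluency, 24 h attachment, then eight doses of compound alone (PBS in place of actinomycin D) for 48 h. Sulforhodamine B staining; % kill vs ethanol solvent controls. Triplicates, mean ± SD; approximate concentration (μg/mL) giving 20% growth inhibition.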

MCF7 [3] = test: Effective concentration against MCF-7/ADR cells using P-gp-mediated MDR assay using 25 nM actinomycin D which results in 50% of the cells being killed in the presence of particular cytotoxic drug.; format: functional, cell-based
Outline: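 MCF-7/ADR cells (from NCI, grown in RPMI 1640 + 10% FBS, 50 μg/mL gentamycin) seeded at ~15% confluency, 24 h recovery, then eight doses of compound with 25 nM actinomycin D for 48 h. Survival by sulforhodamine B staining; % killed as decrease in binding vs ethanol solvent controls. Triplicates, mean ± SD; approximate concentration (μg/mL) giving 50% kill read from curves.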

HL-60 [4] = test: Inhibitory concentration against HL-60/ADR cells using MRP-mediated MDR assay using 2 nM vincristine which inhibits cell proliferation by 20% in the absence of particular cytotoxic drug; format: functional
Outline: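 HL-60/ADR leukemia cells (MRP-expressing) exposed 48 h to varying compound concentrations alone, PBS replacing vincristine. Viability by MTS tetrazolium metabolism (CellTiter AQueous), % decrease vs controls. Triplicates, mean ± SD; approximate concentration (μg/mL) inhibiting proliferation by 20%.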

MCF7 [5] = test: Inhibitory concentration against MCF-7/ADR cells using P-gp-mediated MDR assay using 25 nM actinomycin D which inhibits cell proliferation by 20% in the absence of particular cytotoxic drug; format: functional; outline: as §1

| SMILES | EC50 (HL-60 [1]) | IC20 (MCF7 [2]) | EC50 (MCF7 [3]) | IC20 (HL-60 [4]) | IC20 (MCF7 [5]) |
| --- | --- | --- | --- | --- | --- |
| CCCCCCCO[C@@H]1[C@@H](OCc2ccccc2)[C@@H](OCc2ccccc2)O[C@H](CC(C)C)[C@H]1OC | 18 µg/mL | > 20 µg/mL | > 20 µg/mL | > 20 µg/mL | – |
| CCCCCCCO[C@@H]1[C@@H](O)[C@@H](OCc2ccccc2)O[C@H](CC(C)C)[C@H]1O | 3.5 µg/mL | 12 µg/mL (≈ 30.4 µM) | 6 µg/mL | > 20 µg/mL | – |
| CCCCCCCO[C@@H]1[C@@H](O)[C@@H](OCc2ccccc2)O[C@H](CC(C)C)[C@H]1OCc1ccc(OC)cc1 | 1.8 µg/mL | 12 µg/mL (≈ 23.3 µM) | 4 µg/mL | > 20 µg/mL | – |
| CCCCCCCO[C@@H]1[C@@H](OCc2ccccc2)[C@@H](OCc2ccccc2)O[C@@H]2CO[C@@H](c3ccc(OC)cc3)O[C@@H]12 | 2.5 µg/mL | > 20 µg/mL | > 20 µg/mL | > 20 µg/mL | – |
| CCCCCCCO[C@@H]1[C@@H](O)[C@@H](OCc2ccccc2)O[C@H](CC(C)C)[C@H]1OC | 10 µg/mL | 20 µg/mL (≈ 49 µM) | 7 µg/mL | > 20 µg/mL | – |
| CCCCCCCO[C@@H]1[C@@H](OCc2ccccc2)[C@@H](OCc2ccccc2)O[C@H](CC(C)C)[C@H]1OCc1ccc(OC)cc1 | > 20 µg/mL | > 20 µg/mL | > 20 µg/mL | > 20 µg/mL | – |
| CCCCCCCO[C@@H]1[C@@H](O)[C@@H](OCc2ccccc2)O[C@H](CO)[C@H]1O | 10 µg/mL | > 20 µg/mL | > 20 µg/mL | > 20 µg/mL | – |
| CCCCCCCO[C@@H]1[C@@H](OCc2ccccc2)[C@@H](OCc2ccccc2)O[C@H](C=C(C)C)[C@H]1OCc1ccc(OC)cc1 | > 20 µg/mL | > 20 µg/mL | > 20 µg/mL | > 20 µg/mL | – |
| CCCCCCCO[C@@H]1[C@@H](OCc2ccccc2)[C@@H](OCc2ccccc2)O[C@H](C=O)[C@H]1OCc1ccc(OC)cc1 | 1.5 µg/mL | 5 µg/mL (≈ 8.67 µM) | 4 µg/mL | 1.8 µg/mL (≈ 3.12 µM) | – |
| CCCCCCCO[C@@H]1[C@@H](OCc2ccccc2)[C@@H](OCc2ccccc2)O[C@H](CO)[C@H]1OCc1ccc(OC)cc1 | 1.7 µg/mL | 6 µg/mL (≈ 10.4 µM) | 3 µg/mL | 6 µg/mL (≈ 10.4 µM) | – |
| CCCCCCCO[C@@H]1[C@@H](O)[C@@H](OCc2ccccc2)O[C@@H]2CO[C@@H](c3ccc(OC)cc3)O[C@@H]12 | 2.5 µg/mL | 12 µg/mL (≈ 24.7 µM) | 2.5 µg/mL | > 20 µg/mL | – |
| CCCCCCCO[C@H]1[C@H](O)[C@@H](CC(C)C)O[C@H](OCc2ccccc2)[C@@H]1OCc1ccccc1 | 2.5 µg/mL | 10 µg/mL (≈ 20.6 µM) | 6 µg/mL | > 20 µg/mL | – |
| CCCCCCC[C@H]1OC(=O)C[C@@H](O)[C@H](Cc2ccccc2)N(C)C(=O)[C@H](C(C)C)OC(=O)[C@H]1C [HAPALOSIN] | 0.7 µg/mL | – | 1 µg/mL | 6 µg/mL (≈ 12.3 µM) | 6 µg/mL (≈ 12.3 µM) |
| COc1ccc(CCN(C)CCCC(C#N)(c2ccc(OC)c(OC)c2)C(C)C)cc1OC (stereo unspecified) [VERAPAMIL] | 1.8 µg/mL | > 20 µg/mL | 1 µg/mL | > 20 µg/mL | – |
